Measured values: ChEMBL document CHEMBL5338825, “Structure-Based Discovery of Inhibitors of the SARS-CoV-2 Nsp14 N7-Methyltransferase” (J Med Chem, 2023)
The source made the active and inactive calls. No cut-off for these calls is given here.

How the values were obtained:
[1] = target: Histone-lysine N-methyltransferase EHMT2 (Homo sapiens) (UniProt Q96KQ7); experiment: Inhibition of human G9a using biotin-tagged Histone H3 and 3H-SAM as substrate at 10 uM incubated for 1 hrs by TopCount scintillation proximity assay relative to control
Procedure, shortened: (§1)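 Human methyltransferase panel, radiometric assays. Each compound tested at a single 10 μM concentration in triplicate. Enzymes inhibited by more than 50% were taken on to concentration–response.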

[2] = target: Histone-lysine N-methyltransferase EHMT1 (Homo sapiens) (UniProt Q9H9B1); experiment: Inhibition of human GLP using biotin-tagged Histone H3 and 3H-SAM as substrate at 10 uM incubated for 1 hrs by TopCount scintillation proximity assay relative to control; procedure, shortened: as §1
[3] = target: Histone-lysine N-methyltransferase SUV39H1 (Homo sapiens) (UniProt O43463); experiment: Inhibition of human SUV39H1 using Biotin-tagged histone H3 and 3H-SAM as substrate at 10 uM incubated for 1 hrs by TopCount scintillation proximity assay relative to control
Procedure, shortened: (§2)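 Selectivity panel against human SAM-dependent methyltransferases, radiometric format. Single test concentration of 10 μM, triplicate, read as percent inhibition.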

[4] = target: Histone-lysine N-methyltransferase KMT5C (Homo sapiens) (UniProt Q86Y97); experiment: Inhibition of human SUV420H2 using Biotin-tagged H4K20me1 and 3H-SAM as substrate at 10 uM incubated for 1 hrs by TopCount scintillation proximity assay relative to control; procedure, shortened: as §2
[5] = target: Protein arginine N-methyltransferase 1 (Homo sapiens, UniProt Q99873); experiment: Inhibition of human PRMT1 using biotin-tagged Histone H4 and 3H-SAM as substrate at 10 uM incubated for 1 hrs by TopCount scintillation proximity assay relative to control; procedure, shortened: as §1
[6] = target: Protein arginine N-methyltransferase 3 (Homo sapiens, UniProt O60678); experiment: Inhibition of human PRMT3 using biotin-tagged Histone H4 and 3H-SAM as substrate at 10 uM incubated for 1 hrs by TopCount scintillation proximity assay relative to control; procedure, shortened: as §1
[7] = target: Protein arginine N-methyltransferase 5 (Homo sapiens) (UniProt O14744); experiment: Inhibition of human PRMT5 using biotin-tagged Histone H4 and 3H-SAM as substrate at 10 uM incubated for 1 hrs by TopCount scintillation proximity assay relative to control; procedure, shortened: as §1
[8] = target: Protein arginine N-methyltransferase 6 (Homo sapiens) (UniProt Q96LA8); experiment: Inhibition of human PRMT6 using biotin-tagged Histone H4 and 3H-SAM as substrate at 10 uM incubated for 1 hrs by TopCount scintillation proximity assay relative to control; procedure, shortened: as §1
[9] = target: Protein arginine N-methyltransferase 8 (Homo sapiens) (UniProt Q9NR22); experiment: Inhibition of human PRMT8 using biotin-tagged Histone H4 and 3H-SAM as substrate at 10 uM incubated for 1 hrs by TopCount scintillation proximity assay relative to control; procedure, shortened: as §1
[10] = target: Protein arginine N-methyltransferase 9 (Homo sapiens) (UniProt Q6P2P2); experiment: Inhibition of human PRMT9 using biotin-tagged SAP145 and 3H-SAM as substrate at 10 uM incubated for 1 hrs by TopCount scintillation proximity assay relative to control; procedure, shortened: as §1
[11] = target: Histone-lysine N-methyltransferase PRDM9 (Homo sapiens) (UniProt Q9NQV7); experiment: Inhibition of human PRDM9 using biotin-tagged Histone H3 and 3H-SAM as substrate at 10 uM incubated for 1 hrs by TopCount scintillation proximity assay relative to control; procedure, shortened: as §1
[12] = target: Histone-lysine N-methyltransferase SETDB1 (Homo sapiens) (UniProt Q15047); experiment: Inhibition of human SETDB1 using biotin-tagged Histone H3 and 3H-SAM as substrate at 10 uM incubated for 1 hrs by TopCount scintillation proximity assay relative to control; procedure, shortened: as §2
[13] = target: Histone-lysine N-methyltransferase SETD2 (Homo sapiens) (UniProt Q9BYW2); experiment: Inhibition of human SETD2 using biotin-tagged Histone H3 and 3H-SAM as substrate at 10 uM incubated for 1 hrs by TopCount scintillation proximity assay relative to control; procedure, shortened: as §2
[14] = target: Histone-lysine N-methyltransferase SETD7 (Homo sapiens) (UniProt Q8WTS6); experiment: Inhibition of human SETD7 using biotin-tagged Histone H3 and 3H-SAM as substrate at 10 uM incubated for 1 hrs by TopCount scintillation proximity assay relative to control; procedure, shortened: as §2
[15] = target: N-lysine methyltransferase KMT5A (Homo sapiens) (UniProt Q9NQR1); experiment: Inhibition of human SETD8 using biotin-tagged Histone H4 and 3H-SAM as substrate at 10 uM incubated for 1 hrs by TopCount scintillation proximity assay relative to control; procedure, shortened: as §2
[16] = target: Histone-lysine N-methyltransferase 2A (Homo sapiens, UniProt Q03164); experiment: Inhibition of human MLL1 using biotin-tagged Histone H3 and 3H-SAM as substrate at 10 uM incubated for 1 hrs by TopCount scintillation proximity assay relative to control; procedure, shortened: as §1
[17] = target: Histone-lysine N-methyltransferase 2C (Homo sapiens) (UniProt Q8NEZ4); experiment: Inhibition of human MLL3 using biotin-tagged Histone H3 and 3H-SAM as substrate at 10 uM incubated for 1 hrs by TopCount scintillation proximity assay relative to control; procedure, shortened: as §1
[18] = target: Histone-lysine N-methyltransferase SMYD3 (Homo sapiens) (UniProt Q9H7B4); experiment: Inhibition of human SMYD3 using biotin-tagged MAP3K2 and 3H-SAM as substrate at 10 uM incubated for 1 hrs by TopCount scintillation proximity assay relative to control; procedure, shortened: as §2
[19] = target: Histone-lysine N-methyltransferase, H3 lysine-79 specific (Homo sapiens, UniProt Q8TEK3); experiment: Inhibition of human DOT1L using chicken nucleosome and 3H-SAM as substrate at 10 uM incubated for 1 hrs by TopCount scintillation proximity assay relative to control; procedure, shortened: as §1
[20] = target: Histone-lysine N-methyltransferase ASH1L (Homo sapiens) (UniProt Q9NR48); experiment: Inhibition of human ASH1L using chicken nucleosome and 3H-SAM as substrate at 10 uM incubated for 1 hrs by TopCount scintillation proximity assay relative to control; procedure, shortened: as §1
[21] = species on record: Homo sapiens; experiment: Inhibition of MDH (unknown origin) using oxaloacetic acid as substrate preincubated with compound for 5 mins followed by substrate addition and measured after 1.5 min in the presence of NADH by absorbance based plate reader analysis; settings: time 6.5 min
Procedure, shortened: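 MDH assay at room temperature in 50 mM KPi, pH 7.0, with 1% v/v DMSO final. Compound preincubated 5 min with 2 nM enzyme. Reaction started with 200 μM NADH plus 200 μM oxaloacetic acid, and absorbance followed at 340 nm for 1 min 30 s. Initial rate divided by the DMSO control rate. Single top concentration in triplicate; eight-point half-log curves in triplicate where inhibition exceeded 40%.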

[22] = Aggregation property of the compound in KPi buffer at pH 7.0 assessed as formation of colloid-like particles by dynamic light scattering analysis; type: physicochemical
Procedure, shortened: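 Compounds diluted as 8-point half-log series in filtered 50 mM KPi, pH 7.0, with 1% v/v DMSO final. Particles detected by dynamic light scattering, triplicate at each concentration. CAC taken as the intersection of separate nonlinear fits to aggregating (>10^6 scattering intensity) and non-aggregating data.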

Sequence of Protein arginine N-methyltransferase 1 (Q99873 whole entry, looked up): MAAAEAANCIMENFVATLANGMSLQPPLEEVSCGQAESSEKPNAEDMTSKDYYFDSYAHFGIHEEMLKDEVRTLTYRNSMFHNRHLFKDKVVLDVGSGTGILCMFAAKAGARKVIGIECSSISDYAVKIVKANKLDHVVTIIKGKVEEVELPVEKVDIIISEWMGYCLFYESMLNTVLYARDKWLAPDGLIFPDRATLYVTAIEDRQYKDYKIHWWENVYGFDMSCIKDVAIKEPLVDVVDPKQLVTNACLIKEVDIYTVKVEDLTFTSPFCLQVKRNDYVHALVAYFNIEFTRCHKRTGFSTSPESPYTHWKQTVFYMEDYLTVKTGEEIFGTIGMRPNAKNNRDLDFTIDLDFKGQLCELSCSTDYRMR
Sequence of Histone-lysine N-methyltransferase SETD7 (Homo sapiens) (Q8WTS6 whole entry): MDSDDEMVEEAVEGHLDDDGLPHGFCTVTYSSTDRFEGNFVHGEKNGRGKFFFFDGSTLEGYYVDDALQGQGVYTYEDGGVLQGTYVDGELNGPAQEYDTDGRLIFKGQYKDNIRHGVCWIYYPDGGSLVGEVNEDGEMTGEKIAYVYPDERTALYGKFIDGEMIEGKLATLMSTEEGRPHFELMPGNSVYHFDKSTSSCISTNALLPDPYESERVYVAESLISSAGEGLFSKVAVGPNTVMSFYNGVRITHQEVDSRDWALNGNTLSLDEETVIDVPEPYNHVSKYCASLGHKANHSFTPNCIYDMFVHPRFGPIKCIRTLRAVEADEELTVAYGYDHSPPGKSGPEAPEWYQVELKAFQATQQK
Sequence of Histone-lysine N-methyltransferase SETD2 (Homo sapiens) (Q9BYW2 whole entry): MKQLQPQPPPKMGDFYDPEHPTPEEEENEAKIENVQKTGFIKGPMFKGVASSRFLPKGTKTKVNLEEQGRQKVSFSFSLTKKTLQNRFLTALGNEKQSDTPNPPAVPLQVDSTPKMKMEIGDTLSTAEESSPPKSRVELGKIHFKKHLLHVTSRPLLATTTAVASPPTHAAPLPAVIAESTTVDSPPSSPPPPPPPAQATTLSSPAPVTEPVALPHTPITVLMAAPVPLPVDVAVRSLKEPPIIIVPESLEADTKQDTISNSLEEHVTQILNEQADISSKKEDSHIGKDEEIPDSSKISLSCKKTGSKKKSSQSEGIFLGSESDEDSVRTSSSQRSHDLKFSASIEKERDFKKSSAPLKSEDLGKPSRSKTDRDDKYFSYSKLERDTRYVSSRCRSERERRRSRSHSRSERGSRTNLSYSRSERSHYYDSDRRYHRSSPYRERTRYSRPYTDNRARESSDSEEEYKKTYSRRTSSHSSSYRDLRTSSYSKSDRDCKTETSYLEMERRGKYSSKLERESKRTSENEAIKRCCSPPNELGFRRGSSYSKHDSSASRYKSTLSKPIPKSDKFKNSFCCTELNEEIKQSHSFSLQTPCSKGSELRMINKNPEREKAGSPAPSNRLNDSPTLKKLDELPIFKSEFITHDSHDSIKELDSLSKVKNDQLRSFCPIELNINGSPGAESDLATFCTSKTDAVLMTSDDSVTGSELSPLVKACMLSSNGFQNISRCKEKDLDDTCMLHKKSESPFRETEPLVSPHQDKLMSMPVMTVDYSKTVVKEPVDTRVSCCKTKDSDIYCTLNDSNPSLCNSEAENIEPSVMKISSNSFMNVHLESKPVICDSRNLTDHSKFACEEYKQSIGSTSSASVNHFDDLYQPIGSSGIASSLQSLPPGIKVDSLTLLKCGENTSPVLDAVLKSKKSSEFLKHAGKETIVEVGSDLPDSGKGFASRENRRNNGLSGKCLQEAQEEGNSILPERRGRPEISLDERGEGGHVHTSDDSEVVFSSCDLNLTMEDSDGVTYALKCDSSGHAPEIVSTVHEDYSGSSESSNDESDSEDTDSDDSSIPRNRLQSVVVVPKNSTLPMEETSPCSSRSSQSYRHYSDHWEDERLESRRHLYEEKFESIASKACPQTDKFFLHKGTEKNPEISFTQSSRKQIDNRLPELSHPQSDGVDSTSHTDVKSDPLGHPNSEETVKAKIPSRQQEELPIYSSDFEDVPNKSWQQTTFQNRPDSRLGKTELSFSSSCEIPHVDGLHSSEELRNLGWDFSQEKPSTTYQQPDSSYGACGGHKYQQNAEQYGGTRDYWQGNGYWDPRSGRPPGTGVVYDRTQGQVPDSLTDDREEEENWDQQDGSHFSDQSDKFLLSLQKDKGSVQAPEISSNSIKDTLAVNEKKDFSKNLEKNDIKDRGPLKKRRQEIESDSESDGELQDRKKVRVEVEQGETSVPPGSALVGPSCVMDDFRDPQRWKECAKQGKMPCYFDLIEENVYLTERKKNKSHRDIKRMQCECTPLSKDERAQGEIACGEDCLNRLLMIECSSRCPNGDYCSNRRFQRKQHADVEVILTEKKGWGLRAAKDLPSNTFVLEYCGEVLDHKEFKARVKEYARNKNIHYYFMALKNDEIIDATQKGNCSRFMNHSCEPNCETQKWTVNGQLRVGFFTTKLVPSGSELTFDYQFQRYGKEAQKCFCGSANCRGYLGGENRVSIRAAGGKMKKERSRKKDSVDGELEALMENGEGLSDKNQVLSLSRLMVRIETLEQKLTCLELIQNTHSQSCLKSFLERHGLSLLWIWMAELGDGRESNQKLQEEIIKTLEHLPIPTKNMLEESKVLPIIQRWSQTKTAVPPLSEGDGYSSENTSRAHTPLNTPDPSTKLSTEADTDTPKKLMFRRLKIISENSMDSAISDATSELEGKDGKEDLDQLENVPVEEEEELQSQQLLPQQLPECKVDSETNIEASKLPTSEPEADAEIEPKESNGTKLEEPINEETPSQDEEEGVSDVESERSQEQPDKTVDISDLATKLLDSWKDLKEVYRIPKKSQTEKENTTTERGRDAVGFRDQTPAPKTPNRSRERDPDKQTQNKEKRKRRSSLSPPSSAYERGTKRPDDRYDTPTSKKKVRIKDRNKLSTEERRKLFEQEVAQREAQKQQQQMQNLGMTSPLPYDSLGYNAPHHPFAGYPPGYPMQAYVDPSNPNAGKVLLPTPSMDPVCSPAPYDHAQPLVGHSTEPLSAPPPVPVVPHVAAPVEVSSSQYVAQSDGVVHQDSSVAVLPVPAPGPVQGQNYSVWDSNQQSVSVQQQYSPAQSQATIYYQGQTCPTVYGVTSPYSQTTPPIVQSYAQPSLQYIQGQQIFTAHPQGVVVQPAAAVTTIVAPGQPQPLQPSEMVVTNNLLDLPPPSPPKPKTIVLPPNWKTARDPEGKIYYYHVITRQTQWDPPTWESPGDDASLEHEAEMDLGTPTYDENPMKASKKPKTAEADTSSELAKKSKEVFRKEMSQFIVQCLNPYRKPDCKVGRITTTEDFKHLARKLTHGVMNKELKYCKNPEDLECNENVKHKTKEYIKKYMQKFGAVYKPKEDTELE
Sequence of Protein arginine N-methyltransferase 8 (Homo sapiens) (Q9NR22 2-394 limits assumed): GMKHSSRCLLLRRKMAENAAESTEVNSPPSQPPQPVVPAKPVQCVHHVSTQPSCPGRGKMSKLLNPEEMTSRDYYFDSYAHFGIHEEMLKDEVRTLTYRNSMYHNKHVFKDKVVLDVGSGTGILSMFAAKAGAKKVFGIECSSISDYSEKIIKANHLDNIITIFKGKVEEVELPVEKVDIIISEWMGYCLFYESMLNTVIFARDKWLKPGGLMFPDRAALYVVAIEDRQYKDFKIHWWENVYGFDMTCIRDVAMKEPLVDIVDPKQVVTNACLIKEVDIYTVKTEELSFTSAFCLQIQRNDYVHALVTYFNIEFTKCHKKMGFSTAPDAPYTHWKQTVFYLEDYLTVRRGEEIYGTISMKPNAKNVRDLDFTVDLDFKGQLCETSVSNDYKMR
Sequence of Histone-lysine N-methyltransferase PRDM9 (Homo sapiens) (Q9NQV7 whole entry): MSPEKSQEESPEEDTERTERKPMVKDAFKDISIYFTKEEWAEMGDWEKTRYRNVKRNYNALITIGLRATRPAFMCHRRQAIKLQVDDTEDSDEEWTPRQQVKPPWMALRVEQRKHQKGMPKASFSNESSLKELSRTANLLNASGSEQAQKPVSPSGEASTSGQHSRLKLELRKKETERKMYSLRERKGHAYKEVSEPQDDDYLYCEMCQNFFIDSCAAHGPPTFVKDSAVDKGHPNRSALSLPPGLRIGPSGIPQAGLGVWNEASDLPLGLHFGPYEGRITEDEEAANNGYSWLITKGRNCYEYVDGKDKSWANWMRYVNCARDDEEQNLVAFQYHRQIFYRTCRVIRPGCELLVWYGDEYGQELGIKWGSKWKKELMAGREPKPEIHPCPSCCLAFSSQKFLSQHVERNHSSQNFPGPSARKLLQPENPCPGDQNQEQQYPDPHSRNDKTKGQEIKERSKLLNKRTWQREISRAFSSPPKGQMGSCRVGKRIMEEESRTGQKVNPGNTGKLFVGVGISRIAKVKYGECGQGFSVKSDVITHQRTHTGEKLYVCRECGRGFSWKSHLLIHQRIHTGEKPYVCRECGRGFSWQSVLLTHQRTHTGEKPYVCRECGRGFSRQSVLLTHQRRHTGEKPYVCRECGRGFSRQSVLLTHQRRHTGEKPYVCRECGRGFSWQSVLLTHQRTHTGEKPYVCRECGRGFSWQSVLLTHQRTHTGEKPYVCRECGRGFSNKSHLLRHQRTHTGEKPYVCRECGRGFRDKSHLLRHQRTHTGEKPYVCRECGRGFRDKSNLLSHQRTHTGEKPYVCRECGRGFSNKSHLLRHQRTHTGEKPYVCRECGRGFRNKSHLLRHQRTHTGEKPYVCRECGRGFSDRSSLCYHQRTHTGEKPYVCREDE
Sequence of Histone-lysine N-methyltransferase SUV39H1 (Homo sapiens) (O43463 whole entry): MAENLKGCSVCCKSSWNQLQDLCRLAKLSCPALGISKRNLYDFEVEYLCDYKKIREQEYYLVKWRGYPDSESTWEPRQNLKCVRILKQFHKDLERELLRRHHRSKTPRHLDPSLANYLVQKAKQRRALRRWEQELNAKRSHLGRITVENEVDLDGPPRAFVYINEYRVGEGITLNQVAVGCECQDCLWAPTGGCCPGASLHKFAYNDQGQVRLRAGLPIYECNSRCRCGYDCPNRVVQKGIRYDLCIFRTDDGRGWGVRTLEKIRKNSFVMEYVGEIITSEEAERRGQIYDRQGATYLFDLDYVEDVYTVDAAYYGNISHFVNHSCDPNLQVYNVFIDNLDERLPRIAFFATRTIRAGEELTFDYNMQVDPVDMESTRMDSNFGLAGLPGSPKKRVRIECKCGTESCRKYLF

For `Cc1c(C(=O)/C=C/c2ccc(O)c([N+](=O)[O-])c2)c(C#N)c2n1CCC2`, the inhibition [1] was < 50%, the inhibition [2] was < 50% and the inhibition [3] was < 50%. For the same molecule, the inhibition [4] was < 50%, the inhibition [5] was < 50% and the inhibition [6] was < 50%. For the same molecule, the inhibition [7] was < 50%, the inhibition [8] was < 50% and the inhibition [9] was < 50%. For the same molecule, the inhibition [10] was < 50%, the inhibition [11] was < 50% and the inhibition [12] was < 50%. For the same molecule, the inhibition [13] was < 50%, the inhibition [14] was < 50% and the inhibition [15] was < 50%. For the same molecule, the inhibition [16] was < 50%, the inhibition [17] was < 50% and the inhibition [18] was < 50%. For the same molecule, the inhibition [19] was < 50%, the inhibition [20] was < 50% and the inhibition [21] was “Active”. The Activity [22] was “Not Active”.
